Consider 19 molecules from ChEMBL document CHEMBL3865831, “Cantharimide and Its Derivatives from the Blister Beetle Mylabris phalerata Palla” (J Nat Prod, 2016).

A short description of series [1]: Cytotoxicity against human HCT116 cells measured after 72 hrs by MTT assay. To be noted: HCT-116, 72 h. In kind it is functional, cell-based. Put shortly:
(§1)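 Cells were exposed to serial dilutions of compound from 1.00 to 100 μg/mL for 72 h. MTT (400 μg/mL) was then added for 4 h, replaced with DMSO, and absorbance was read at 540 nm. Cantharidin was the positive control.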
On the technique in general: Formazan colour is commonly taken as a measure of viable cells.

A short description of series [2]: Cytotoxicity against human BGC823 cells measured after 72 hrs by MTT assay. In kind it is functional, cell-based. The conditions noted are these: BGC-823, 72 h. Put shortly:
as §1

Series [3] can be described thus: Cytotoxicity against human HepG2.2.15 cells after 72 hrs by MTT assay. The series is classed as functional, cell-based. To be noted: HepG2 2.2.15, 72 h. Put shortly:
as §1

Series [4] can be described thus: Toxicity against human HepG2.2.15 cells infected with HBV after 72 hrs by MTT assay. The series is classed as cell-based, HepG2 2.2.15. The essentials:
as §1

Series [5] concerns Hepatitis B virus. Nature of the series: Antiviral activity against Hepatitis B virus infected human HepG2.2.15 cells assessed as inhibition of HBeAg secretion measured after 96 hrs by ELISA. In kind it is functional. To be noted: HepG2.2.15, 96 h. The essentials: (§2)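 HepG2.2.15 cells, stably transfected with the HBV genome, were grown for 24 h in DMEM with 10% FBS, 100 μg/mL G418 and penicillin/streptomycin at 37 °C under 5% CO2. Compounds diluted in culture medium were then added for 96 h. HBeAg or HBsAg in the collected medium was measured by ELISA. Adefovir dipivoxil was the positive control. Data are mean ± SD, n = 3.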

The nature of series [6]: Selectivity index, ratio of CC50 for human HepG2.2.15 cells to IC50 for inhibition of HBeAg secretion in Hepatitis B virus infected human HepG2.2.15 cells. In kind it is functional. The essentials: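 SI is CC50 in HepG2.2.15 cells divided by IC50 for HBeAg inhibition, the latter measured by ELISA of medium after 96 h of compound treatment. Values are from triplicate determinations.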

The subject of series [7] is Hepatitis B virus. The series can be described thus: Antiviral activity against Hepatitis B virus infected human HepG2.2.15 cells assessed as inhibition of HBsAg secretion measured after 96 hrs by ELISA. The series is classed as functional. The conditions noted are these: HepG2.2.15, 96 h. The essentials: as §2
Background: An ELISA detects its analyte on a solid surface through an enzyme-linked reagent.

The term IC50 denotes the point on the concentration scale where inhibition reaches its midpoint. Turning to `C[C@]12C(=O)N(CCCO)C(=O)[C@H]1[C@@H]1CC[C@H]2O1`, the IC50 in series [1], in series [2] and in series [3] was greater than 10 µM in each case.
On to `CNC(=O)CCCN1C(=O)[C@@]2(C)[C@@H]3CC[C@@H](O3)[C@@]2(C)C1=O`, for which the IC50 in series [1], in series [2] and in series [3] was greater than 10 µM in each case.
As for `C[C@@]12C(=O)N(CC(N)=O)C(=O)[C@]1(C)[C@H]1CC[C@@H]2O1`, the IC50 in series [1], in series [2] and in series [3] was greater than 10 µM each time.
As a reminder, the CC50 is the concentration giving 50% cytotoxicity. Low readings indicate greater toxicity to the cells, high ones lower toxicity to the cells. The molecule `C[C@@]12C(=O)NC(=O)[C@]1(C)[C@H]1CC[C@@H]2O1` registered a CC50 at 72 h in series [4] of 280 µM. Besides, the IC50 was 42 µM in series [5]; greater than 260 µM in series [7]; greater than 10 µM in series [1]; greater than 10 µM in series [2]; greater than 10 µM in series [3]. Also, in series [6], the “Ratio CC50/IC50” value turned out to be 6.7.
Regarding `C[C@@]12C(=O)N(CCO)C(=O)[C@]1(C)[C@H]1CC[C@@H]2O1`, the CC50 at 72 h in series [4] was greater than 420 µM. Also, the IC50 in series [5] was 62 µM; in series [7], greater than 210 µM; in series [1], greater than 10 µM; in series [2], greater than 10 µM; in series [3] it was greater than 10 µM.
Molecule `CC(C)(C)C(=O)OCOP(=O)(COCCn1cnc2c(N)ncnc21)OCOC(=O)C(C)(C)C` [ADEFOVIR DIPIVOXIL] displayed a CC50 at 72 h in series [4] greater than 400 µM. The IC50 in series [5] is 290 µM; in series [7], 270 µM.
For the molecule `C[C@]12C(=O)N(CC(N)=O)C(=O)[C@H]1[C@@H]1CC[C@H]2O1`, the IC50 in series [1], in series [2] and in series [3] was greater than 10 µM in each case.
As to `C[C@@]12C(=O)N(CCC(N)=O)C(=O)[C@]1(C)[C@H]1CC[C@@H]2O1`, the IC50 in series [1], in series [2] and in series [3] was greater than 10 µM in each case.
In the case of `C[C@@]12C(=O)N(CCO)C(=O)[C@]1(CO)[C@H]1CC[C@@H]2O1`, the IC50 in series [1], in series [2] and in series [3] was greater than 10 µM each time.
Regarding `C[C@@]12C(=O)N(CCCO)C(=O)[C@]1(C)[C@H]1CC[C@@H]2O1`, the IC50 in series [1], in series [2] and in series [3] was greater than 10 µM throughout.
Turning to `C[C@@]12C(=O)NC(=O)[C@]1(CO)[C@H]1CC[C@@H]2O1`, the IC50 in series [1], in series [2] and in series [3] was greater than 10 µM each time.
As to `CN1C(=O)[C@@]2(C)[C@@H]3CC[C@@H](O3)[C@@]2(CO)C1=O`, the IC50 in series [1], in series [2] and in series [3] was greater than 10 µM throughout.
Consider `CNC(=O)CCCN1C(=O)[C@H]2[C@@H]3CC[C@@H](O3)[C@@]2(C)C1=O`, for which the IC50 in series [1], in series [2] and in series [3] was greater than 10 µM in each case.
In the case of `C[C@@]12C(=O)N(CCc3ccc(O)cc3)C(=O)[C@]1(C)[C@H]1CC[C@@H]2O1`, the CC50 at 72 h in series [4] is greater than 320 µM. Further, the IC50 was 58 µM in series [5]; greater than 160 µM in series [7]; greater than 10 µM in series [1]; greater than 10 µM in series [2]; greater than 10 µM in series [3].
In the case of `C[C@@]12C(=O)N(CCCO)C(=O)[C@]1(CO)[C@H]1CC[C@@H]2O1`, the IC50 in series [1], in series [2] and in series [3] was greater than 10 µM in each case.
`C[C@@]12C(=O)N(CCCN3C(=O)[C@@]4(C)[C@@H]5CC[C@@H](O5)[C@@]4(C)C3=O)C(=O)[C@]1(C)[C@H]1CC[C@@H]2O1`: the IC50 in series [1], in series [2] and in series [3] was greater than 10 µM in each case.
Turning to `C[C@@]12C(=O)N(CCCCN3C(=O)[C@@]4(C)[C@@H]5CC[C@@H](O5)[C@@]4(C)C3=O)C(=O)[C@]1(C)[C@H]1CC[C@@H]2O1`, in series [4], the CC50 at 72 h was greater than 220 µM. Further, the IC50 in series [5] was 19 µM; in series [7] it was greater than 110 µM; in series [1] it was greater than 10 µM; in series [2] it was greater than 10 µM; in series [3], greater than 10 µM.
Regarding `CC(=O)CN1C(=O)[C@@]2(C)[C@@H]3CC[C@@H](O3)[C@@]2(C)C1=O`, the IC50 in series [1], in series [2] and in series [3] was greater than 10 µM each time.
`C[C@]12C(=O)NC(=O)[C@H]1[C@@H]1CC[C@H]2O1`: the IC50 in series [1], in series [2] and in series [3] was greater than 10 µM each time.
